Results on 15 compounds are retold here after ChEMBL document CHEMBL2146474, “Synthesis and evaluation of the anti-proliferative and NF-κB activities of a library of simplified tylophorine analogs” (Bioorg Med Chem, 2012).

Molecules are shown by their SMILES. pIC50: −log10 of the molar value. Active and inactive are the calls of the source. The calls are words filed in the database; no cut-off is given here.

The test system of one assay is MCF7. Description: Cytotoxicity against human MCF7 cells assessed as growth inhibition at 5 uM after 72 hrs by alamar blue assay. Type of assay: functional.
Conditions: not given
On to `COc1cc2c3c(c4cc(OC)c(OC)cc4c2cc1OC)CN(Cc1ccc(CO)o1)CC3`, for which the “growth inhibition (GI)” value is “Active”.

In the case of `COc1cc2c3c(c4cc(OC)c(OC)cc4c2cc1OC)CN(Cc1ccc([N+](=O)[O-])cc1)CC3`, the “growth inhibition (GI)” value was “Active”.

Take `COc1cc2c3c(c4cc(OC)c(OC)cc4c2cc1OC)CN(Cc1cc(C)on1)CC3`: the “growth inhibition (GI)” value was “Active”.

Regarding `COc1cc2c3c(c4cc(OC)c(OC)cc4c2cc1OC)CN(CCN)CC3`, the “growth inhibition (GI)” value was “inactive”.

As for `COc1ccc(CN2CCc3c(c4cc(OC)c(OC)cc4c4cc(OC)c(OC)cc34)C2)cc1`, the “growth inhibition (GI)” value is “Active”.

Take `COc1cc2c3c(c4cc(OC)c(OC)cc4c2cc1OC)CN(Cc1ccccc1)CC3`: the “growth inhibition (GI)” value is “inactive”.

Consider `COc1cc2c3c(c4cc(OC)c(OC)cc4c2cc1OC)CN(Cc1c(OC)cccc1OC)CC3`, for which the “growth inhibition (GI)” value is “inactive”.

In the case of `COc1cc2c3c(c4cc(OC)c(OC)cc4c2cc1OC)CN(Cc1cccc(OC)c1O)CC3`, the “growth inhibition (GI)” value is “Active”.

For the compound `COc1cc2c3c(c4cc(OC)c(OC)cc4c2cc1OC)CN(Cc1ccccc1O)CC3`, the “growth inhibition (GI)” value is “Active”.

Staying with this assay, now noted: MCF7, 72 h, read-out: GI.
`COc1cc2c3c(c4cc(OC)c(OC)cc4c2cc1OC)CNCC3`: the inhibition of growth at 5 µM was 50%.

Consider `COc1ccccc1CN1CCc2c(c3cc(OC)c(OC)cc3c3cc(OC)c(OC)cc23)C1`, for which the inhibition of growth at 5 µM amounted to 90%.

For `COc1cc2c3c(c4cc(OC)c(OC)cc4c2cc1OC)CN(C)CC3`, the inhibition of growth at 5 µM was found to be 50%.

System in another assay: not listed separately
Description: Inhibition of TNFalpha-induced NF-kappaB activation in human A549 cells after 30 mins by luciferase reporter gene assay. In kind it is cell-based. To be noted: A549, 0.5 h. The procedure, abridged: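 A549/NF-κB-luc reporter cells trypsinized, seeded at 5000 cells/well and left 24 h to attach. Compound in complete growth medium added 30 min before TNF-α (1:667 dilution in 1× PBS). After a further 7 h, Bright-Glo luciferin reagent added and luciferase activity read 2 min later.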
(In general: A reporter such as luciferase makes a cellular process visible.)
On to `COc1cc2c3c(c4cc(OC)c(OC)cc4c2cc1OC)CN1CCCC1C3` (racemic) [(+/-)-TYLOPHORINE], for which the pIC50 was 7.52.

The compound `COc1ccccc1CN1CCc2c(c3cc(OC)c(OC)cc3c3cc(OC)c(OC)cc23)C1` gave a pIC50 of 4.82.

`COc1cc2c3c(c4cc(OC)c(OC)cc4c2cc1OC)CN(Cc1cccc(OC)c1O)CC3` gave a pIC50 of 4.72.

Another assay concerns A549. Description: Growth inhibition in human A549 cells after 72 hrs by alamar blue assay. Type of assay: functional. Particulars: A549, 72 h. The procedure, abridged: (§1)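 Cells harvested from exponential-phase culture and resuspended at 10⁵ cells/mL in growth medium with 10% FBS (RPMI1640, EMEM or DMEM; the DMEM also held penicillin, streptomycin and hygromycin), seeded in 96-well plates. Compounds from 10 mM DMSO stocks added in fresh medium across varying concentrations. Cultures grown a further 72 h, then alamarBlue added as read-out.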
For the compound `COc1cc2c3c(c4cc(OC)c(OC)cc4c2cc1OC)CN1CCCC1C3` (racemic) [(+/-)-TYLOPHORINE], the concentration for 50% growth inhibition (GI50) came to 45 nM. This lies in the double-digit nanomolar range.

Regarding `COc1ccccc1CN1CCc2c(c3cc(OC)c(OC)cc3c3cc(OC)c(OC)cc23)C1`, the GI50 stood at 1600 nM.

The compound `COc1cc2c3c(c4cc(OC)c(OC)cc4c2cc1OC)CN(Cc1cccc(OC)c1O)CC3` gave a GI50 of 2100 nM.

A further assay concerns DU-145. Description: Growth inhibition in human DU145 cells after 72 hrs by alamar blue assay. In kind it is functional. To be noted: DU-145, 72 h. In outline: as §1
(In general: Resazurin is reduced to fluorescent resorufin, in cell work by metabolically active cells.)
As for `COc1cc2c3c(c4cc(OC)c(OC)cc4c2cc1OC)CN1CCCC1C3` (racemic) [(+/-)-TYLOPHORINE], it took 71 nM to inhibit growth by half (GI50).

The compound `COc1ccccc1CN1CCc2c(c3cc(OC)c(OC)cc3c3cc(OC)c(OC)cc23)C1` registered a GI50 of 1500 nM.

Consider `COc1cc2c3c(c4cc(OC)c(OC)cc4c2cc1OC)CN(Cc1cccc(OC)c1O)CC3`, for which the concentration for 50% growth inhibition (GI50) stood at 2100 nM.

Another assay deals with MCF7. Description: Growth inhibition in human MCF7 cells after 72 hrs by alamar blue assay. In kind it is functional. Particulars: MCF7, 72 h. The procedure, abridged:
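MCF-7 cells from exponential-phase culture re-suspended in RPMI1640 with 10% FBS, adjusted to 10⁵ cells/mL and plated in 96-well plates. Compounds from 10 mM DMSO stocks were added in fresh medium across varying concentrations. Cells were grown a further 72 h, then alamarBlue was added as read-out.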
On to `COc1cc2c3c(c4cc(OC)c(OC)cc4c2cc1OC)CN1CCCC1C3` (racemic) [(+/-)-TYLOPHORINE], for which the GI50 is 42 nM.

Regarding `COc1cc2c3c(c4cc(OC)c(OC)cc4c2cc1OC)CN1CCC[C@H]1C3` [(S)-TYLOPHORINE], the concentration for 50% growth inhibition (GI50) was 42 nM.

In the case of `COc1ccccc1CN1CCc2c(c3cc(OC)c(OC)cc3c3cc(OC)c(OC)cc23)C1`, the GI50 amounted to 600 nM.

`COc1cc2c3c(c4cc(OC)c(OC)cc4c2cc1OC)CN1CCC[C@@H]1C3` [TYLOPHORINE] came in with a GI50 of 32 nM.

For the compound `COc1cc2c3c(c4cc(OC)c(OC)cc4c2cc1OC)CN(Cc1cccc(OC)c1O)CC3`, the GI50 was 3000 nM.

What is called pIC50 is the negative decadic logarithm of the IC50, by convention in mol/L. What is called GI50 is the concentration that inhibits growth by half.
